Sampled rows, rich in hits. Any-hit rate of the full collection: about 4.2%.
CTSL1 counter – cathepsin L1 inhibition, PFM18AAP counter-screen. AID 1906. inhibition, % at 5.96 µM. recombinant F. hepatica cathepsin L1, Z-Leu-Arg-MCA fluorescence. actives 0.49% (n = 300,000);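 active means inhibition above the mean of all tested compounds plus 3 SD, set per screening campaign, cut at about 17% in these data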;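 further: 0% = plate median of test compound wells and 100% = 1 µM Z-Phe-Ala-diazomethylketone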
HDAC3 inhib – inhibitors of human histone deacetylase 3; O15379; recombinant HDAC3, fluorogenic peptide/trypsin coupled, fluorescence; AID 2718; inhibition, % at 8.3 µM; actives 0.15% (n = 320,000); in the data active means inhibition above about 26%, passing the limit was not always enough
M18AAP inhibitor – blocks P. falciparum M18 aspartyl aminopeptidase. recombinant PfM18AAP, H-Glu-NHMec fluorogenic cleavage. inhibition, % at 7.35 µM. actives 1.2% (n = 290,000);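 active means inhibition above the campaign mean inhibition over all tested compounds plus 3 SD, cut at about 28% in these data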;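 further: 0% = plate median of test compound wells and 100% = 2 mM ZnCl2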
SENP1 inh – inhibitors of human SENP1 SUMO protease catalytic domain; Q9P0U3; recombinant SENP1 catalytic domain, CyPet-SUMO1-YPet FRET cleavage; inhibition, % at 10 µM; actives 0.21% (n = 360,000);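 active means inhibition at least 30% at 10 µM, raw YFP signal under a set limit, fluorescence ratio 0.5 to 1.5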;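 further: 0% = enzyme with DMSO and 100% = no enzyme wells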
Target sequence (Q9P0U3 419-644 limits assumed): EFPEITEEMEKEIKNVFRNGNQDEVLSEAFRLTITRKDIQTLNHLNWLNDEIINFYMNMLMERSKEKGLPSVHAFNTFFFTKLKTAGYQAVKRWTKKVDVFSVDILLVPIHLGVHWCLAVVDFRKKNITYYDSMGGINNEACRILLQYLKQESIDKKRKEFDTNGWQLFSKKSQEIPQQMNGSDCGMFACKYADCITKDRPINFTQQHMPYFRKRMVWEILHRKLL
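Test system: human SENP1 catalytic domain; medium: Tris pH 8 buffer plus EDTA, NaCl, BME, BSA, NP40, catalase; incubation: 50 min reaction at room temperature; technique: FRET, CFP and YFP emission; controls: no-enzyme low control and enzyme-plus-DMSO high control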
AHR act – human AHR activation; AHR-responsive luciferase reporter cells, luminescence; activation, % at 5 µM; AID 2796; actives 2.5% (n = 320,000); P35869; in the data active means activation above about 47%;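 further: 0% = vehicle wells and 100% = reference agonist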
GAA850 FXN act – activators of GAA850 frataxin (FXN) promoter; activation, % at 6 µM; actives 0.56% (n = 360,000); HEK293 lucGAA850 FXN promoter luciferase reporter, 24 h; percent of 10 µM SAHA response;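 active means activation above the average of all compounds screened plus 3 SD, cutoff fixed separately per campaign, cut at about 7.5% in these data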;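 further: 0% = DMSO wells and 100% = 10 µM SAHA wells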
AHR act cf – human AHR activation, confirmation; activation, % at 9 µM; shares compounds with AHR act; human cells, AHR-responsive luciferase reporter, luminescence; actives 87% (n = 2,300); in the data active means activation above about 49%;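 further: HepG2 hepatoma cells carrying a DRE-driven firefly luciferase reporter; 0% = vehicle wells and 100% = reference agonist wells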
PXR act counter – activates human PXR in AHR activator counter-screen. activation, % at 11.6 µM. AID 434939. actives 88% (n = 2,300). shares compounds with AHR act. cell-based PXR reporter, luciferase luminescence; in the data active means activation above about 11%;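 further: human hepatoma DPX-2 cells expressing full-length human PXR; 0% = DMSO and 100% = reference agonist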
Numbers without * were called inactive; ? = inconclusive; . = no result given.

SMILES	CTSL1 counter	HDAC3 inhib	M18AAP inhibitor	SENP1 inh	AHR act	GAA850 FXN act	AHR act cf	PXR act counter
C/C(CC(=O)Nc1cc(Cl)ccc1Cl)=N\NC(=O)c1ccco1	1.5	2.7	-5.5	-3.8	91.3*	3.7	11.8	15.9*
O=C1CCC[C@@H]2C=C[C@H](c3ccc(Br)cc3)[C@H]3CCN1[C@@H]32	.	.	.	1.0	.	.	.	.
COc1ccc(N2CCN(c3cc(C)c4ccc(C)cc4n3)CC2)cc1	0.2	-1.1	-0.8	-2.4	100.3*	5.4	109.7*	18.1*
O=C(Nc1ccc(F)cc1)c1oc2ccccc2c1NC(=O)C1CC1	-1.6	9.9	-0.2	2.2	126.7*	-1.4	0.0	33.0*
CCN(CC)c1ccc(/C=N/N(c2ccccc2)c2ccccc2)c(O)c1	-5.2	-2.6	0.5	-25.1	94.1*	2.1	89.7*	97.0*
NS(=O)(=O)c1ccc(NC(=O)c2ccc(-c3ccccc3)cc2)cc1	.	.	-13.0	2.9	.	-0.2	.	.
O=c1cc(O)c(-c2ccc(Cl)cc2)c(Cl)[nH]1	3.9	1.5	1.3	-1.0	0.4	0.1	.	.
COc1ccccc1C(=O)Nc1ccc(-c2nnn(CC(=O)NCc3ccco3)n2)cc1	-0.5	3.1	-2.4	-0.6	130.4*	5.2	134.5*	29.4*
S=c1nc2ccccc2c2nc(-c3ccccc3)[nH]n12	2.3	-4.1	5.3	0.2	106.4*	5.9	129.4*	22.6*
CCCc1cc(=O)n2[nH]c(-c3cccc(Br)c3)cc2n1	-0.6	-4.1	3.8	0.8	159.5*	3.8	166.2*	34.8*
CCN1CCN(C(=O)c2cc(COc3ccc(C(C)=O)cc3OC)on2)CC1	-0.3	?	1.6	0.2	7.9	3.0	.	.
O=C1C[C@@H]2C(=O)N(c3ccccc3)C(=O)[C@@H]2[C@@H]2CN(S(=O)(=O)c3ccccc3)[C@@H](c3ccccc3)[C@H]12	.	.	.	-37.1	.	.	.	.
Cn1cncc1C#Cc1c(-c2ccc(S(C)(=O)=O)cc2)sc2ccccc12	.	.	.	-129.3	23.1	-4.3	.	.
Cc1ccc(N2CC(C(=O)Nc3ccccc3OC(F)F)CC2=O)cc1 (centres undefined)	.	-3.1	.	-0.3	-1.2	2.0	.	.
COc1ccc(Nc2nc(-c3sc(N)nc3C)cs2)cc1	2.5	0.9	3.6	1.6	46.2	2.3	.	.
O=C(C[n+]1cc2ccccc2c2ccccc21)c1ccccc1	13.3	-1.8	-2.2	-23.9	87.1*	-0.9	93.3*	55.3*
Cc1ccc2[nH]c(O)c(N=NC(=O)C(C)n3cnc4ccccc4c3=O)c2c1 (centres undefined)	2.6	7.9	-7.3	3.2	88.2*	1.3	69.2*	45.8*
O=C(c1cc2cc(F)ccc2[nH]1)N1CCc2ccccc2C1	-2.5	1.2	-3.1	1.2	82.1*	5.4	110.1*	46.5*
CCn1c(-c2ccc(OC)c(OC)c2)n[nH]c1=S	7.8	2.2	1.8	4.5	-1.0	1.1	.	.
Cc1cc(C)c2cccc(NC(=S)NC(=O)c3ccccc3)c2n1	1.4	.	13.4	1.2	45.1	5.3	.	.
COCCNC(=O)C1(C)CCCN(C(=O)c2ccc(N(C)C)cc2)C1 (centres undefined)	.	.	.	2.8	.	-0.7	.	.
Cc1c(-c2ccccn2)c(=O)[nH]n1-c1ccc(F)cc1	-2.1	1.1	-2.8	-3.1	90.7*	2.3	77.2*	11.0*
S=c1nc2ccccc2c2nc(-c3ccccc3Cl)[nH]n12	-3.6	2.1	14.6	2.5	133.9*	1.9	128.6*	28.4*
CCOC(=O)C1=C(COC(=O)c2ccccc2OC(F)F)NC(=O)NC1C (centres undefined)	-0.3	-0.3	.	2.7	-1.9	0.8	.	.
CCOc1ccccc1CN1CCNC(=O)C1CC(=O)N(C)Cc1cnccn1 (centres undefined)	-0.5	-6.2	9.8	-6.0	-2.4	1.1	.	.
N#C/C(=C\c1c[nH]c2ccccc12)c1nnc2n1CCCCC2	0.9	7.5	1.6	-4.5	-11.7	0.8	.	.
Fc1ccccc1-c1nc(-c2ccc(Br)o2)no1	3.9	0.3	2.2	0.0	101.8*	0.3	142.6*	31.3*
